Sampled rows, rich in hits. Any-hit rate of the full collection: about 2%.
XiGFP reactiv = X-chromosome reactivation activator; XiGFP mouse fibroblasts, % GFP-positive cells imaging, 3 d; cells co-treated with 5-aza-dC sensitizer; scaled so ellipticine positive control = 100%; activation, % at 7.58 µM; hit rate 0.055% among 360,000; AID 743238;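 active means mean normalized replicate activation at least 10% and every replicate at or above 10%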;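 further: 0% = median of on-plate neutral control wells and 100% = ellipticine 6 µM median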
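Assay system: SV40-immortalized XiGFP fibroblast cells, line 68-5-11; buffer or medium: DMEM plus 5-aza-dC sensitizer; compound: one concentration, pinned; timing: compounds 3 days, fix/stain 15 min at room temperature; benchmarks: positive control ellipticine, 6 µM final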
TWEAK Fn14 block = inhibitors of TWEAK-Fn14 interaction signaling | TWEAK-stimulated Fn14 reporter cells, luciferase luminescence, 8 h | inhibition, % at 10 µM | hit rate 2% among 360,000; in the data active means inhibition above about 50%
LGR2 inh = blocks bursicon-induced cAMP signaling via Drosophila LGR2; HEK293 LGR2, CRE-luciferase, bursicon-stimulated, 4 h; inhibition, % at 9.99 µM; hit rate 0.35% among 380,000;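 active means drop in luminescence signal, shown as inhibition above about 50% in the replicate tests, limit read from the data, passing the limit was not always enough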;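 further: agonist challenge used bursicon conditioned medium at about half maximal strength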
CaV13 ICDI inh = Primary screen for inhibitors of IQ motif and Ca2+-dependent inactivation inhibitor domain binding in CACNA1D, Förster resonance energy transfer in living cells, …; inhibition, % at 12.3 µM; AID 743397; hit rate 0.098% among 340,000; HEK cells, CFP/YFP FRET ICDI-IQ, plate reader, 10 min; percent FRET-ratio fall versus neutral wells;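 active means mean replicate inhibition of at least 30% and at least 1% of replicates passing that level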;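 further: 0% = median of the neutral control wells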
TROY NFkB inh = TROY signaling inhibition; hit rate 0.98% among 360,000; inhibition, % at 10 µM; Q293 LMP1-TROYcd NF-kB luciferase reporter, 4 h;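 active means compounds whose plate-normalised and pattern-corrected inhibition of the luciferase reporter signal at the single screening dose is 50% or more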
* = called active by the depositor; ? = inconclusive; · = no result shown; + = active, no number.

SMILES	XiGFP reactiv	TWEAK Fn14 block	LGR2 inh	CaV13 ICDI inh	TROY NFkB inh
C=C(C)COc1ccc(-c2[nH]ncc2-c2ccccc2)c(O)c1	·	2	·	·	7
COCCOC(=O)c1cc(C(=O)c2cc(F)ccc2O)coc1=N	·	-4	·	-4	-11
N=c1c(C(=O)NCC2CCCO2)cc2c(=O)n3ccccc3nc2n1Cc1ccc(Cl)cc1 (configuration not stated)	0	-23	2	94*	-2
O=C(NC(=S)Nc1ccc(S(=O)(=O)NC2CCCCC2)cc1)c1cccs1	0	53*	3	-5	17
COc1ccc2nc(Nc3nc(CSc4nnnn4-c4ccccc4)cc(=O)[nH]3)nc(C)c2c1	·	57*	·	-5	23
COc1ccc2nc(SCC(=O)O)nc(C)c2c1	·	-4	·	-5	-5
Cc1ccc(N(C(=O)Cn2nnc(-c3ccc(C)o3)n2)C(C(=O)NC2CCCC2)c2ccncc2)cc1 (configuration not stated)	0	56*	13	-5	6
COc1ccc(C(=O)CN2C(=O)c3ccccc3S2(=O)=O)cc1	0	102*	101*	-5	85*
O=C1/C(=C/c2ccccc2)CN(C(=O)CCN2CCOCC2)C/C1=C\c1ccccc1	1	100*	103*	-7	22
O=C(O)CSCc1nc2scc(-c3ccccc3)c2c(=O)[nH]1	0	1	8	·	5
C/C(=N\Nc1ccc(C(=O)O)cc1)c1ccc(Br)cc1	0	66*	-24	-6	14
COCCn1c(C)cc(C(=O)CSc2nnc3ccccn23)c1C	0	-13	62*	-7	26
COc1ccc2c3c(n(C)c2c1)[C@H](CO)N(Cc1ccccc1F)CC31CCN(CC2CC2)CC1	?	·	-4	·	·
COc1ccc(C)cc1S(=O)(=O)n1c([N+](=O)[O-])cnc1C	0	87*	0	0	15
C[C@@H]1CN([C@@H](C)CO)S(=O)(=O)c2ccc(-c3cccnc3)cc2O[C@@H]1CN(C)C(=O)C1CCCCC1	0	·	-15	·	·
CCCc1cc(=O)[nH]c(SCC(=O)c2cc(C)n(CC(F)(F)F)c2C)n1	0	-16	19	2	9
CCCN(c1ccc(OCC)cc1)c1ncnc2nc[nH]c12	0	12	-13	-8	21
CC1=CC(=C(C#N)c2nc3ccccc3s2)C=C(C)N1c1ccc(F)cc1	0	-11	-29	·	11
CCCCOC(=O)C1C2C=C[C@]3(CN(CCCOC)C(=O)[C@H]13)O2 (some centres not stated)	·	2	·	·	0
COc1c(Cl)cnn(-c2ccc(C)cc2)c1=O	·	8	-10	-9	-9
COc1cccc(N2CCN(c3ncnc4c3[nH]c3ccc(F)cc34)CC2C)c1 (configuration not stated)	·	104*	·	-7	86*
Cc1ccc(-n2nc3cc(C)c(NC(=S)NC(=O)/C=C/c4ccco4)cc3n2)cc1	0	39	-40	-4	69*
CC1=NNC(=O)C1CC(=O)N/N=C/c1cccs1 (configuration not stated)	0	-14	-8	-2	54*
O=C(C[C@H]1CC[C@H](NS(=O)(=O)c2ccc(F)cc2)[C@H](CO)O1)NC1CCC1	-1	·	15	·	·
COCCn1c(Cc2ccccc2)nnc1SCC(=O)Nc1ccccc1	0	4	6	-6	26
SMILES	XiGFP reactiv	TWEAK Fn14 block	LGR2 inh	CaV13 ICDI inh	TROY NFkB inh
C[C@H]1CN([C@@H](C)CO)C(=O)c2cc(NC(=O)CCCCCC(=O)Nc3ccccc3N)ccc2O[C@H]1CN(C)S(=O)(=O)c1ccccc1	0	·	-9	·	·
C[C@H](CO)N1C[C@H](C)[C@@H](CN(C)C(=O)c2ccc(F)cc2)Oc2ncc(-c3ccc(F)cc3)cc2C1=O	-1	·	-6	·	·
CCc1nnc(NC(=O)c2ccc(OC)cc2OC)s1	·	74*	·	·	22
CC(C)c1cc(C(=O)N2CCN(C(c3ccccc3)c3ccccc3)CC2)no1	0	41	-15	-4	60*
Cc1ccc(C(=O)/C=C/Nc2ccccc2C(N)=O)cc1	·	58*	·	-3	-49
Cc1noc(C)c1S(=O)(=O)Nc1ccc2c(c1)CC(=O)N([C@H](C)CO)C[C@@H](C)[C@H](CN(C)C(=O)Nc1ccc3c(c1)OCO3)O2	0	·	-8	·	·
Cc1noc(C)c1NC(=O)Nc1ccc2c(c1)CC(=O)N([C@H](C)CO)C[C@@H](C)[C@H](CN(C)S(=O)(=O)c1c(C)noc1C)O2	0	·	4	·	·
O=C(NCCc1ccc(Cl)cc1)c1ccc2c(c1)OCCO2	0	54*	58*	-1	0
Cc1nonc1NC(=O)CSc1nc2c(C)cccc2cc1C#N	65*	-18	-18	-8	-23
C[C@@H]1CN([C@H](C)CO)C(=O)c2cccc(NC(=O)NC3CCCCC3)c2O[C@@H]1CN(C)Cc1ccc2c(c1)OCO2	-1	·	-2	·	·
Cn1cnc([N+](=O)[O-])c1S(=O)(=O)c1cccc(Cl)c1	0	18	2	-4	64*
C[C@@H]1COCn2nncc2CC[C@@H](Cc2ccccc2)C(=O)N1	0	·	·	·	·
COc1ccc(CN2C(=O)C(C)=C(C)C2OC)cc1 (configuration not stated)	0	90*	-3	-4	-2
Nc1ncnc2c1C1(CCCCC1)Cc1ccccc1-2	0	59*	11	-4	59*
Cc1noc(C)c1NC(=O)N(C)C[C@H]1Oc2c(NS(=O)(=O)c3ccc(Cl)cc3)cccc2C(=O)N([C@@H](C)CO)C[C@H]1C	-1	·	-14	·	·
COc1cc(S(=O)(=O)NCc2cccnc2)c(OC)cc1Br	·	9	·	-3	50*
CN(C)C(=O)c1cccc(-c2ccc([C@@H]3[C@H](CO)N4C(=O)CN(C(=O)C5CCCC5)C[C@@H]34)cc2)c1	0	·	31	·	·
NC(=O)c1ccccc1N/C=C/C(=O)c1ccc(Cl)cc1	·	40	·	-4	-65
O=C(O)CCCN1C(=O)/C(=C\C(Cl)=C\c2ccccc2)SC1=S	0	102*	-5	-21	26
O=C(CCl)c1ccc2c(c1)CCN2C(=O)C1CCCCC1	0	-15	-4	-3	53*
C[C@H](CO)N1C[C@H](C)[C@H](CN(C)CC2CCCCC2)Oc2ccc(NC(=O)Nc3ccc(C(F)(F)F)cc3)cc2CC1=O	0	·	7	·	·
COc1cccc(NC(=O)C[C@H]2CC[C@@H]3[C@H](COc4ccc(NS(=O)(=O)c5cccc(F)c5)cc4C(=O)N3C)O2)c1	0	·	5	·	·
COc1ccc(S(=O)(=O)N(C)C[C@H]2OCCCC[C@H](C)Oc3ccc(NC(=O)C4CCCCC4)cc3C(=O)N([C@@H](C)CO)C[C@H]2C)cc1	0	·	19	·	·

From PubChem
